Assay results published in ChEMBL document CHEMBL4715831, “Design and synthesis of 2-((1H-indol-3-yl)thio)-N-phenyl-acetamides as novel dual inhibitors of respiratory syncytial virus and influenza virus A” (Eur J Med Chem, 2020).

Assays:
[1] = Cytotoxicity against human HEp-2 cells assessed as reduction in cell viability measured after 48 hrs by MTS assay; assay type: cell-based
In short: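 HEp-2 cells plated; after 24 h, compound added and cells incubated 48 h. MTS (2 mg/ml) then added for 3 h at 37 °C in 5% CO2 and absorbance read at 490 nm. Untreated control set as 100%.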

[2] = Cytotoxicity against human HEp-2 cells assessed as cell viability at 50 uM measured after 48 hrs by MTS assay relative to control; assay type: cell-based; details: read-out: Activity
[3] = test system: Respiratory syncytial virus; experiment: Antiviral activity against GFP-fused wild-type RSV subgroup A Long infected in human HEp-2 cells measured 24 to 72 hrs post infection by fluorescence assay; assay type: functional, cell-based
In short: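 HEp-2 cells plated, then after 24 h infected with RSV-mGFP using 3-fold serially diluted inocula starting from 3 × 10^4 pfu/well. Compounds came from a 100 mM DMSO stock, diluted as indicated. RFU read at 479/517 nm at 24, 48 and 72 h post-infection, with non-infected cells as background. Mean ± SD of at least three experiments.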

[4] = test system: Respiratory syncytial virus; experiment: Antiviral activity against GFP-fused wild-type RSV subgroup A Long infected in human HEp-2 cells at 50 uM measured 24 to 72 hrs post infection by fluorescence assay relative to control; assay type: functional; details: time 24-72 hrs
[5] = Safety index, ratio of CC50 for human HEp-2 cells to EC50 for GFP-fused wild-type RSV subgroup A long infected in human HEp-2 cells; assay type: toxicity, cell-based; details: read-out: Ratio CC50/EC50
[6] = test system: Respiratory syncytial virus; experiment: Antiviral activity against GFP-fused wild-type RSV subgroup A Long infected in human HEp-2 cells assessed as relative fluorescence intensity at 20 uM pretreated for 1 hr followed by viral infection measured 24 to 72 hrs post infection by fluorescence assay; assay type: functional, Respiratory syncytial virus type A; details: time 24-73 hrs
In short: (§1)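 HEp-2 cells exposed to compound at 20 μM 1 h before RSV-mGFP infection (−1 h). GFP fluorescence read at 479/517 nm at 24, 48 and 72 h post-infection. Signal normalized to the DMSO control, set as 1; ribavirin was the positive control. Mean ± SD, three independent experiments.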

Influenza A virus [7] = experiment: Antiviral activity against Influenza A virus A/WSN/33(H1N1) infected in human HEK293T cells measured after 24 hrs by Gaussia luciferase reporter gene method; assay type: functional, organism-based; details: A/WSN/1933(H1N1); for EC50: HEK-293T
In short: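 HEK293T cells carrying a Gaussia luciferase reporter that is activated by IAV, infected with A/WSN/33 (H1N1) for 1 h at room temperature, then cultured 24 h at 37 °C with serially diluted compound. Supernatant Gluc read with coelenterazine-h (16.7 μM in PBS) as 0.5-s photon counts. Normalized to control set as 100%; ribavirin positive control; three experiments.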

[8] = Antiviral activity against H3N2 infected in MDCK cells measured after 24 hrs by Gaussia luciferase reporter gene method; assay type: functional, cell-based, H3N2 subtype; details: Influenza A virus
In short: (§2)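 MDCK cells infected with IAV A/WSN/33 (H1N1) or H3N2 for 1 h at room temperature, then cultured in fresh DMEM with serially diluted compound for 24 h at 37 °C. Gluc activity in the medium read with coelenterazine-h (16.7 μM in PBS). Normalized to control set as 100%; ribavirin positive control; mean ± SD of three experiments.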

[9] = Safety index, ratio of CC50 for HEK293T cells to EC50 for antiviral activity against Influenza A virus A/WSN/33(H1N1) infected in human HEK293T cells; assay type: toxicity, cell-based; details: read-out: Ratio CC50/EC50
[10] = Cytotoxicity against HEK293T cells assessed as reduction in cell viability measured after 48 hrs by CCK8 assay; assay type: cell-based, HEK-293T; details: human
In short: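 293T cells treated for 48 h with six compound concentrations from 12.5 to 200 μM, with DMSO-only cells as control. CCK-8 then added for 1 h at 37 °C and OD read at 450 nm. Mean ± SD of three experiments.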

Influenza A virus [11] = experiment: Antiviral activity against Influenza A virus A/WSN/33(H1N1) infected in HEK293T cells assessed as relative fluorescence intensity at 20 uM pretreated for 2 hrs followed by viral infection and measured after 24 hrs by Gaussia luciferase reporter gene method; assay type: functional, A/WSN/1933(H1N1); details: time 26 hrs
In short: (§3)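 Time-of-addition assay: compound at 20 μM added before infection or at infection (0 h) in HEK293T-Gluc cells infected with A/WSN/33 (H1N1). Supernatant Gaussia luciferase measured after 24 h with coelenterazine-h. Values normalized to the DMSO control, set as 100%; ribavirin positive control. Mean ± SD, three independent experiments.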

Influenza A virus [12] = experiment: Antiviral activity against Influenza A virus A/WSN/33(H1N1) infected in MDCK cells measured after 24 hrs by Gaussia luciferase reporter gene method; assay type: functional, organism-based; details: A/WSN/1933(H1N1); in short: as §2
Influenza A virus [13] = experiment: Antiviral activity against Influenza A virus A/WSN/33(H1N1) infected in human HEK293T cells assessed as inhibition of viral replication at 10 uM measured after 24 hrs by Gaussia luciferase reporter gene method relative to control; assay type: functional; details: A/WSN/1933(H1N1), HEK-293T
Influenza A virus [14] = experiment: Antiviral activity against Influenza A virus A/WSN/33(H1N1) infected in HEK293T cells co-transfected with NP/PA/PB1/PB2 complex assessed as inhibition of viral replication after 24 hrs by mini-genome replicon system based luciferase assay; assay type: functional, organism-based; details: A/WSN/1933(H1N1); for EC50: HEK-293T
In short: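 Minigenome assay: vRNA transcription read as luciferase activity 24 h after transfection. Normalized to control set as 100%. Mean ± SD of three independent experiments.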

Influenza A virus [15] = experiment: Antiviral activity against Influenza A virus A/WSN/33(H1N1) infected in HEK293T cells assessed as inhibition of viral replication at 20 uM measured after 24 hrs by Gaussia luciferase reporter gene method relative to control; assay type: functional; details: A/WSN/1933(H1N1), HEK-293T; in short: as §3
Influenza A virus [16] = experiment: Antiviral activity against Influenza A virus A/WSN/33(H1N1) infected in HEK293T cells assessed as inhibition of viral replication at 20 uM pretreated for 2 hrs followed by viral infection and measured after 24 hrs by Gaussia luciferase reporter gene method relative to control; assay type: functional; details: A/WSN/1933(H1N1), HEK-293T, time 26 hrs; in short: as §3
Influenza A virus [17] = experiment: Antiviral activity against Influenza A virus A/WSN/33(H1N1) infected in HEK293T cells assessed as relative fluorescence intensity at 20 uM measured after 24 hrs by Gaussia luciferase reporter gene method; assay type: functional, A/WSN/1933(H1N1); in short: as §3
[18] = test system: Respiratory syncytial virus; experiment: Antiviral activity against GFP-fused wild-type RSV subgroup A Long infected in human HEp-2 cells assessed as reduction in viral infection at 20 uM pretreated for 1 hr followed by viral infection measured 24 to 72 hrs post infection by fluorescence assay relative to control; assay type: functional, Respiratory syncytial virus type A; design: scale not given: the % may be the effect or the level left; details: time 24-73 hrs; in short: as §1
[19] = test system: Respiratory syncytial virus; experiment: Antiviral activity against GFP-fused wild-type RSV subgroup A Long infected in human HEp-2 cells assessed as relative fluorescence intensity at 20 uM measured 24 to 72 hrs post infection by fluorescence assay; assay type: functional, Respiratory syncytial virus type A
In short: (§4)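 RSV-mGFP infection of HEp-2 cells with compound at 20 μM added at the time of infection (0 h). Fluorescence read at excitation 479 nm and emission 517 nm at 24, 48 and 72 h post-infection. Values normalized to the DMSO control, set as 1; ribavirin was the positive control. Mean ± SD of three independent experiments.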

[20] = test system: Respiratory syncytial virus; experiment: Antiviral activity against GFP-fused wild-type RSV subgroup A Long infected in human HEp-2 cells assessed as reduction in viral infection at 20 uM measured 24 to 72 hrs post infection by fluorescence assay relative to control; assay type: functional, Respiratory syncytial virus type A; design: scale not given: the % may be the effect or the level left; details: time 24-72 hrs; in short: as §4

O=C(CSc1c[nH]c2ccccc12)Nc1ccc(Cl)c(Cl)c1
CC50 at 48 h [1]: 37.5 µM
viability at 48 h, 50 µM [2]: 81.8%
EC50 [3]: 32.7 µM
inhibition at 50 µM [4]: 77.1%
selectivity ratio [5]: 1.15

NC(=O)c1ncn([C@@H]2O[C@H](CO)[C@@H](O)[C@H]2O)n1 [RIBAVIRIN]
RFU [6]: 0.04
EC50 (Influenza A virus [7]): 25.1 µM
CC50 at 48 h [1]: 274 µM
EC50 [8]: 20.5 µM
selectivity ratio [9]: > 3.99
EC50 [3]: 15.8 µM
selectivity ratio [5]: 17.3
CC50 at 48 h [10]: > 100 µM
RFU (Influenza A virus [11]): 0.67
EC50 (Influenza A virus [12]): 16 µM

Cn1cc(SCC(=O)Nc2ccc(Cl)c(Cl)c2)c2ccccc21
EC50 (Influenza A virus [7]): 0.64 µM
CC50 at 48 h [1]: 30.5 µM
inhibition at 10 µM (Influenza A virus [13]): > 85%
selectivity ratio [9]: > 156
EC50 [3]: 12.5 µM
selectivity ratio [5]: 2.45
CC50 at 48 h [10]: > 100 µM

CCOc1ccccc1NC(=O)CSc1c[nH]c2c(Br)c(OC)ccc12
Activity (Influenza A virus [7]): Dose-dependent effect
EC50 (Influenza A virus [7]): 1.9 µM
CC50 at 48 h [1]: 9.65 µM
inhibition (Influenza A virus [14]): Dose-dependent effect
EC50 (Influenza A virus [14]): 3.89 µM
EC50 [8]: 1.5 µM
inhibition at 10 µM (Influenza A virus [13]): > 85%
selectivity ratio [9]: > 52.6
inhibition at 20 µM (Influenza A virus [15]): 99.7%
Activity [3]: Dose-dependent effect
EC50 [3]: 2.92 µM
inhibition at 20 µM (Influenza A virus [16]): 99.7%
RFU (Influenza A virus [17]): 0.28
selectivity ratio [5]: 3.3
CC50 at 48 h [10]: > 100 µM
RFU (Influenza A virus [11]): 0.14
EC50 (Influenza A virus [12]): 3.25 µM

Cn1cc(SCC(=O)Nc2c(Cl)cccc2Cl)c2ccccc21
Activity (Influenza A virus [7]): Dose-dependent effect
EC50 (Influenza A virus [7]): 3.5 µM
CC50 at 48 h [1]: 23.7 µM
EC50 [8]: 1.5 µM
inhibition at 10 µM (Influenza A virus [13]): > 85%
selectivity ratio [9]: > 28.6
EC50 [3]: 17.3 µM
selectivity ratio [5]: 1.37
CC50 at 48 h [10]: > 100 µM
EC50 (Influenza A virus [12]): 1.75 µM

CCOc1ccccc1NC(=O)CSc1c[nH]c2ccccc12
CC50 at 48 h [1]: 20.7 µM
viability at 48 h, 50 µM [2]: 65.2%
EC50 [3]: 11.8 µM
inhibition at 50 µM [4]: 83.2%
selectivity ratio [5]: 1.76

CCOc1ccccc1NC(=O)CSc1c[nH]c2ccc(OC)cc12
RFU [6]: 0.06
Activity (Influenza A virus [7]): Dose-dependent effect
EC50 (Influenza A virus [7]): 1.27 µM
CC50 at 48 h [1]: 1830 µM
Activity [18]: 99.4%
RFU [19]: 0.11
inhibition at 10 µM (Influenza A virus [13]): > 85%
selectivity ratio [9]: > 79.4
Activity [3]: Dose-dependent effect
EC50 [3]: 4.82 µM
selectivity ratio [5]: 379
CC50 at 48 h [10]: > 100 µM
Activity [20]: 99.89%

CCOc1ccccc1NC(=O)CSc1c[nH]c2cc(Cl)ccc12
Activity (Influenza A virus [7]): Dose-dependent effect
EC50 (Influenza A virus [7]): 1.53 µM
CC50 at 48 h [1]: 29.9 µM
inhibition (Influenza A virus [14]): Dose-dependent effect
EC50 (Influenza A virus [14]): 1.98 µM
EC50 [8]: 1.58 µM
inhibition at 10 µM (Influenza A virus [13]): > 85%
selectivity ratio [9]: > 65.4
inhibition at 20 µM (Influenza A virus [15]): 99.7%
Activity [3]: Dose-dependent effect
EC50 [3]: 5.58 µM
inhibition at 20 µM (Influenza A virus [16]): 99.7%
RFU (Influenza A virus [17]): 0.22
selectivity ratio [5]: 5.36
CC50 at 48 h [10]: > 100 µM
RFU (Influenza A virus [11]): 0.14
EC50 (Influenza A virus [12]): 2.42 µM
